Assay outcomes deposited in PubChem BioAssay by Johns Hopkins Ion Channel Center.
KCNQ1 pot = potentiators or activators of KCNQ1 channel, primary screen, cell-based, thallium flux, high-throughput; Potassium voltage-gated channel subfamily KQT member 1 (Homo sapiens), P51787; CHO-K1 KCNQ1, thallium flux FluxOR fluorescence; stronger effect = higher value; B-score at 10 µM; hit rate 0.35% among 310,000; AID 2648, 2010;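 active = fluorescence ratio B-score, a plate-corrected score, at least three library SD, with initial intensity B-score within 5 SD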
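System: CHO-K1 cells stably expressing KCNQ1 / Medium: assay buffer for compound exposure, DMSO matched across wells / Reagent: thallium- and potassium-containing depolarizing buffer / Compound: one concentration, matched DMSO / Incubation: 20 min compound pretreatment at room temperature / Measured by: kinetic FluxOR fluorescence, 10 s baseline plus 110 s post-stimulus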
KCNQ1 block = inhibitors of human KCNQ1 channel, primary screen, cell-based, thallium flux, high-throughput | CHO-K1 KCNQ1, FluxOR thallium flux fluorescence; stronger effect = higher value | B-score at 10 µM | hit rate 1.3% among 310,000;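 active = compounds whose thallium flux B-score, printed positive for inhibition, exceeds three library SD while starting fluorescence stays within three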;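 note: channel opened by potassium depolarization with thallium stimulus after 20 min compound exposure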
Kir21 inh = inhibitors of mouse Kir2.1 inward-rectifier potassium channel; HEK293-Kir2.1, FluxOR thallium flux fluorescence; stronger effect = lower value; B-score at 10 µM; hit rate 0.85% among 310,000; Inward rectifier potassium channel 2 (Mus musculus), P35561; AID 1672, 2009;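 active = fluorescence ratio B-score at or below minus 3 SD of library scores, with starting-brightness B-score within 2 SD, cut at about -4.2 in these data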;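 note: channel flux triggered by added potassium and thallium sulfate stimulus; B-score of peak minus minimum fluorescence over baseline after thallium stimulus; more negative B-score means stronger Kir2.1 block with less thallium influx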
hERG protect = hERG rescue from dofetilide block, primary screen, cell-based, CHO-hERG, FluxOR thallium flux, dofetilide IC70; hit rate 0.51% among 310,000; dofetilide IC70 present; activation (rescue from dofetilide block), less the hit threshold, % at 10 µM;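 active = activation above the mean of controls blocked by dofetilide plus 5 SD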;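 note: thallium influx through hERG after potassium depolarization seen as dye fluorescence rise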
KCNK9 inh = KCNK9 potassium channel inhibitors, primary screen, HEK293 cells, thallium flux; B-score at 10 µM; FluxOR thallium flux fluorescence; stronger effect = lower value; hit rate 1.2% among 310,000;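 active = ratio B-score over 3 SD below the library mean, with starting fluorescence within 5 SD of its mean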;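 note: negative B-score means less thallium flux so channel inhibition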
KCNK3 inh = human KCNK3 channel inhibitors, primary screen, CHO cells, FluxOR thallium flux, B-score. Potassium channel subfamily K member 3 (Homo sapiens), O14649. FluxOR fluorescence; stronger effect = lower value. B-score at 10 µM. hit rate 0.84% among 340,000. AID 602410, 2012;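 active = B-score under library mean minus 4 SD, starting fluorescence ratio at most library mean plus 5 SD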;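 note: more negative B-score means stronger inhibition of thallium flux through KCNK3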
Target sequence (O14649 whole entry, looked up): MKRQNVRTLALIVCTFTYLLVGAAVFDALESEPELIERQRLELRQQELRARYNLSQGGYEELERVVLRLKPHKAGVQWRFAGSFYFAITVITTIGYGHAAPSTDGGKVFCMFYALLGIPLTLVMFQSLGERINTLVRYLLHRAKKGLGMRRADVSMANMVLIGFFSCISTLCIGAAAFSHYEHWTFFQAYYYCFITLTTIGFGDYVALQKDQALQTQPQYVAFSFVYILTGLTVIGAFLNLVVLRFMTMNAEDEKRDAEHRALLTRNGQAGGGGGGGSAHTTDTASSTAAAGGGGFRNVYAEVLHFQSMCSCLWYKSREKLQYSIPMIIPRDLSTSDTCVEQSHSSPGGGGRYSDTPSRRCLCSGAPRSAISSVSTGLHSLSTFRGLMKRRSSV
Numbers without * were called inactive. An excerpt weighted towards active compounds, which were near 3.7% of everything screened.

COc1ccc(NC(=O)N(C)C[C@H]2Oc3c(NC(=O)C4CCCCC4)cccc3C(=O)N([C@H](C)CO)C[C@@H]2C)cc1 was read as KCNK3 inh inactive.
`COc1cc(C2(c3ccc(O)c(OC)c3)C(=O)Nc3c(C)cc(Br)cc32)ccc1O` gave KCNQ1 pot 9*, KCNQ1 block inactive, Kir21 inh -2.4, hERG protect -9, KCNK9 inh inactive and KCNK3 inh inactive.
`CON/C=C(\C=Nc1ccccc1)c1ncc(C(F)(F)F)cc1Cl` gave KCNQ1 pot inactive, KCNQ1 block 7*, Kir21 inh 0.45, hERG protect -16, KCNK9 inh inactive and KCNK3 inh inactive.
Screening S=c1[nH]c(-c2ccccc2)cn1/N=C/c1ccccc1Br returned KCNQ1 pot inactive, KCNQ1 block inactive, Kir21 inh -0.54, hERG protect 3, KCNK9 inh inactive and KCNK3 inh inactive.
Screening CCOC(=O)c1ccccc1NC(=O)COC(=O)CCNS(=O)(=O)c1ccccc1 returned KCNQ1 pot inactive, KCNQ1 block inactive, Kir21 inh -1.6, hERG protect -12, KCNK9 inh inactive and KCNK3 inh inactive.
For CSCCC(C(=O)N(C)CC(=O)Nc1cccc(F)c1)N1C(=O)c2ccccc2C1=O (configuration not stated) the results were KCNK3 inh inactive.
CN(C)S(=O)(=O)c1cccc(NC(=S)N/N=C/c2ccc(O)c(O)c2O)c1 was read as KCNQ1 pot inactive, KCNQ1 block inactive, Kir21 inh -5.4*, hERG protect -17, KCNK9 inh inactive and KCNK3 inh inactive.
For CCOc1ccc(N=Nc2cc(C(C)C)ccc2O)cc1 the results were KCNQ1 pot inactive, KCNQ1 block inactive, Kir21 inh 1.6, hERG protect 9.1*, KCNK9 inh inactive and KCNK3 inh inactive.
CCOC(=O)c1cc(-c2csc(COc3ccccc3)n2)on1 was read as KCNQ1 pot inactive, KCNQ1 block inactive, Kir21 inh 0.35, hERG protect -10, KCNK9 inh inactive and KCNK3 inh inactive.
For CC(=O)NN1C(=O)/C(=C/c2ccc(Br)o2)SC1=S the results were KCNQ1 pot inactive, KCNQ1 block inactive, Kir21 inh -0.88, hERG protect -10, KCNK9 inh inactive and KCNK3 inh inactive.
`COc1ccc(Cc2nnc(SCC(=O)c3c(N)n(C4CC4)c(=O)[nH]c3=O)o2)cc1` gave KCNK3 inh inactive.
Screening N#CC1=C(N)NC(SCc2ccc(F)cc2)=C(C#N)C12CCCCC2 returned KCNQ1 pot inactive, KCNQ1 block inactive, Kir21 inh -4.4*, hERG protect -26, KCNK9 inh inactive and KCNK3 inh inactive.
`Cc1c(Cc2ccc3c(c2)OCO3)sc(NC(=O)C(C)(C)C)c1C#N` gave KCNQ1 pot inactive, KCNQ1 block inactive, Kir21 inh 0.94, hERG protect -5, KCNK9 inh -7.6* and KCNK3 inh inactive.
For CCC(C)n1c(SC(C)C#N)nc2ccccc2c1=O (configuration not stated) the results were KCNQ1 pot inactive, KCNQ1 block inactive, Kir21 inh -3.8, hERG protect 5.0*, KCNK9 inh inactive and KCNK3 inh inactive.
For O=C(CSC1=Nc2ccccc2C2CC=NN12)Nc1ccc2c(c1)OCO2 (configuration not stated) the results were KCNK3 inh inactive.
